From PubChem BioAssay AID588760 (Johns Hopkins Ion Channel Center, 2011)
Values without a mark were called inactive.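 Rule for the calls: active = fitted dose response curve and peak inhibition of the Kir2.1 potassium channel above 30% at some dose; inactive = no dose response or no inhibition at any dose.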

These compounds were tested against Inward rectifier potassium channel 2 (Mus musculus) (UniProt P35561) (assay: Kir2.1 channel inhibition, specificity check, SAR follow-up, selectivity assay for KCNK9 inhibitor project, cell-based, FluxOR thallium flux, CRC round 3 (AID 588760)). Conditions: Kir2.1-expressing cells, 20 min; series mostly up to 30 µM; thallium flux ratio, lower = inhibition: at the top concentration.
In short: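 Assay system: FluxOR-loaded Kir2.1 HEK293 cells; Also added: K2SO4/Tl2SO4 stimulus; Replicates: at least duplicate measurements per concentration; Measured by: kinetic fluorescence of thallium-sensitive dye; Incubation: dye loading 90 min RT, compound 20 min RT pre-stimulus.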

Inward rectifier potassium channel 2 (Mus musculus), sequence (P35561 whole entry, looked up): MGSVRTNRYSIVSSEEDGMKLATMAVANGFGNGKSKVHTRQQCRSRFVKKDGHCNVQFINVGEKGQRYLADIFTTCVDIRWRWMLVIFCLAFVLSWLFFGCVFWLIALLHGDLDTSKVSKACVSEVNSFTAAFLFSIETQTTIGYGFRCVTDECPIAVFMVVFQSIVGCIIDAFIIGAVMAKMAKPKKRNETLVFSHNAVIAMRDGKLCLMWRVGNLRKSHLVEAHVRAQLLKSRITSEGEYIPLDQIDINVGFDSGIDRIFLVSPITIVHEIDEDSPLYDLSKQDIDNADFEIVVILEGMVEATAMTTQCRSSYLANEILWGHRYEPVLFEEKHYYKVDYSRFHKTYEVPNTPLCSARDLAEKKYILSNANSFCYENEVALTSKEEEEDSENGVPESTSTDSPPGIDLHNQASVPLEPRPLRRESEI

Row | SMILES | thallium flux ratio, lower = inhibition
1 | CC(CC1CC2CCC1C2)n1c(-c2ccco2)n[nH]c1=S (stereo unspecified) | 1.05
2 | CC(C1CC2CCC1C2)n1c(-c2ccccn2)n[nH]c1=S (stereo unspecified) | 1.72
3 | COc1cccc(-c2nnc(S(C)(=O)=O)n2C(C)C2CC3CCC2C3)c1 (stereo unspecified) | 1.85
4 | COc1ccccc1C(=O)Nc1cc(NC(=O)c2ccccc2C(C)C)ccc1F | 1.84
5 | CC(C)Oc1ccccc1C(=O)Nc1cccc(NC(=O)c2ccccc2OC(F)(F)F)c1 | 1.86
6 | CC(C1CC2CCC1C2)n1c(-c2cccnc2)n[nH]c1=S (stereo unspecified) | 1.93
7 | CC(C1CC2CCC1C2)n1c(SCC(=O)c2ccccc2)nnc1-c1ccco1 (stereo unspecified) | 0.756
8 | CC(C1CC2CCC1C2)n1c(-c2cccs2)n[nH]c1=S (stereo unspecified) | 1.23
9 | COc1cccc(-c2n[nH]c(=S)n2C(C)C2CC3CCC2C3)c1OC (stereo unspecified) | 1.62
10 | CC(c1cccc2ccccc12)n1c(-c2ccco2)n[nH]c1=S (stereo unspecified) | 1.43
11 | CC(CCC1CCCC1)n1c(-c2ccco2)n[nH]c1=S (stereo unspecified) | 1.18
12 | CC(C1CC2CCC1C2)N(C)C(=O)c1ccco1 (stereo unspecified) | 1.97
13 | CC(C1CC2CCC1C2)n1c(-c2ccccc2F)n[nH]c1=S (stereo unspecified) | 1.75
14 | CC(C1CC2CCC1C2)n1c(SCC(=O)c2ccc(Cl)c(Cl)c2)nnc1-c1ccco1 (stereo unspecified) | 1.98
15 | CC(C1CC2CCC1C2)n1c(-c2ccncc2)n[nH]c1=S (stereo unspecified) | 2.29
16 | CC(C1CC2CCC1C2)n1c(SCC(=O)c2ccc3c(c2)OCO3)nnc1-c1ccco1 (stereo unspecified) | 1.49
17 | CC(C1C2CCC1CC2)n1c(-c2ccco2)n[nH]c1=S (stereo unspecified) | 1.4
18 | C[C@@H](C1CCCCC1)n1c(-c2ccco2)n[nH]c1=S | 1.59
19 | CC(C1CCCCC1)n1c(-c2ccco2)n[nH]c1=S (stereo unspecified) | 1.24
20 | CC(C1CC2CCC1C2)n1c(-c2cccc(F)c2)n[nH]c1=S (stereo unspecified) | 1.67
21 | S=c1[nH]nc(-c2ccco2)n1CC1CC2CCC1C2 (stereo unspecified) | 1.13
